Measured values collected from several papers.
Each line is one published result; the experiments were not run side by side.
Cell line: Vero
Read-out: cell growth or viability

CSc1c2c3c(n1C)C(=O)C(=O)C(Cl)=C3NCC2  IC50 (MTT; 72 h): > 17.7 µM
CCCCCCCCn1cc(CN2CCC3(CC2)OCCO3)c2ccc(OC)cc21  IC50: 46 µM
CN(CC[C@H](N)CC(=O)N[C@H]1C=C[C@H](n2ccc(N)nc2=O)O[C@@H]1C(=O)O)C(=N)N  IC50: 13.9 µM
Nc1nc(N)c(CNCCc2cccc(F)c2)c(C2CC2)n1  IC50 (SRB): > 100 µM
N#CCCCOc1ccc(Oc2ccccc2)cc1  CC50 (72 h): > 20 µM
Nc1nc(N)c(CNCCc2ccccc2Cl)c(C2CC2)n1  IC50 (SRB): 67 µM
FC(F)(F)Oc1ccc(Oc2ccc(CNCCNC3C4CC5CC(C4)CC3C5)cc2)cc1 (stereo not drawn)  IC50 (18 h): 3.9 µg/mL
CO[C@H]1/C=C/O[C@@]2(C)Oc3c(C)c(O)c4c(O)c(c(/C=N/N5CCN(C)CC5)c(O)c4c3C2=O)NC(=O)/C(C)=C\C=C\[C@H](C)[C@H](O)[C@@H](C)[C@@H](O)[C@@H](C)[C@H](OC(C)=O)[C@@H]1C  IC50: 113 µM
Nc1nc(N)c(CNCCc2ccc(Cl)cc2Cl)c(C2CC2)n1  IC50 (SRB): 31 µM
N#CCCOc1ccc(Oc2ccccc2)cc1  CC50 (72 h): > 20 µM
O=[N+]([O-])c1ccc(-c2nn(-c3ccccc3)c3sc(NC(c4ccccc4O)P(=O)(Oc4ccccc4)Oc4ccccc4)nc23)cc1 (stereo not drawn)  IC50 (SRB): > 100 µM
COc1ccccc1CCNCc1c(N)nc(N)nc1C1CC1  IC50 (SRB): > 100 µM
Cn1cc2c3c1C(=O)C(N)=C(Cl)C3=NCC2  IC50 (MTT; 72 h): > 21.3 µM
CN(C)c1ccc(C(Nc2nc3c(-c4ccc([N+](=O)[O-])cc4)nn(-c4ccccc4)c3s2)P(=O)(Oc2ccccc2)Oc2ccccc2)cc1 (stereo not drawn)  IC50 (SRB): > 100 µM
NNC(=O)c1ccncc1  IC50 (18 h): 18000 µg/mL
[C-]#[N+]C(C)(C)C[C@@H]1C[C@H](C)[C@H]2CC[C@H](C)[C@@]3([N+]#[C-])CCC(=C)[C@@H]1[C@H]23  IC50: 99.7 µM
Nc1nc(N)c(CNCCc2ccc(Cl)c(Cl)c2)c(C2CC2)n1  IC50 (SRB): 21 µM
C[C@H]1O[C@H](O[C@H]2CC[C@H](n3ccc(NC(=O)c4ccc(NC(=O)[C@@](C)(N)CO)cc4)nc3=O)O[C@@H]2C)[C@H](O)[C@@H](O)[C@@H]1N(C)C  IC50: > 100 µM
